Assay results as given in ChEMBL document CHEMBL4229408 (Bioorg Med Chem, 2018).

Assays:
[1] = Antiproliferative activity against human CAR cells after 48 hrs by MTT assay; assay type: functional, cell-based
Procedure, shortened: (§1)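 CAR cells (CAL27 made cisplatin-resistant by 10 cycles of 10–80 μM cisplatin) kept in DMEM/10% FBS with 80 μM cisplatin. Seeded 2×10^4 cells/well and exposed to 0, 25, 50, 75 and 100 μM for 48 or 72 h, with 0.5% DMSO as vehicle. MTT (500 μg/ml) added for 4 h at 37 °C, formazan dissolved in DMSO, A570 read as % of control, IC50 derived.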

[2] = Antiproliferative activity against human CAR cells after 72 hrs by MTT assay; assay type: functional, cell-based; procedure, shortened: as §1
Mus musculus [3] = test: Toxicity in BALB/c nude mouse xenografted with human CAR cells assessed as uric acid levels in blood at 100 mg/kg, po qd administered for 30 days measured on day 31 (reference value: 4.65 +/- 0.864 mg/dL); assay type: organism-based; conditions: in vivo, 720 h
Mus musculus [4] = test: Toxicity in BALB/c nude mouse xenografted with human CAR cells assessed as glucose levels in blood at 100 mg/kg, po qd administered for 30 days measured on day 31 (reference value: 180 +/- 10.392 mg/dL); assay type: organism-based; conditions: in vivo, 720 h
Mus musculus [5] = test: Toxicity in BALB/c nude mouse xenografted with human CAR cells assessed as creatinine levels in blood at 100 mg/kg, po qd administered for 30 days measured on day 31 (reference value: 1 +/- 0.18 mg/dL); assay type: organism-based; conditions: in vivo, 720 h
Mus musculus [6] = test: Toxicity in BALB/c nude mouse xenografted with human CAR cells assessed as total protein levels in blood at 50 mg/kg, po qd administered for 30 days measured on day 31 (reference value: 5.6 +/- 0.283 g/dL); assay type: organism-based; conditions: in vivo, 720 h
Mus musculus [7] = test: Toxicity in BALB/c nude mouse xenografted with human CAR cells assessed as blood urea nitrogen levels in blood at 100 mg/kg, po qd administered for 30 days measured on day 31 (reference value: 27.7 +/- 4.116 mg/dL); assay type: organism-based; conditions: in vivo, 720 h
Mus musculus [8] = test: Toxicity in BALB/c nude mouse xenografted with human CAR cells assessed as change in body weight at 25 to 100 mg/kg, po qd administered for 30 days measured during compound dosing; assay type: organism-based; conditions: in vivo, 720 h
Procedure, shortened: (§2)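 During the 30-day once-daily oral dosing (25–100 mg/kg) of CAR-xenografted nude mice, body weight, food intake and behaviour were tracked and compared with vehicle-treated controls.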

[9] = Antitumor activity against human CAR cells xenografted in BALB/c nude mouse assessed as inhibition of tumor weight at 50 mg/kg, po qd administered for 30 days measured on day 31 relative to control; assay type: functional; set-up: scale not given: the % may be the effect or the level left
Procedure, shortened: (§3)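 Male BALB/c nude mice, four weeks old, implanted subcutaneously in the flank with CAR cells (cisplatin-resistant CAL27 kept in 80 μM cisplatin), 1×10^7 cells/mouse in 0.2 mL medium:Matrigel 1:1. Dosing began at ~50 mm3 tumors (day 22), eight mice/group, oral once daily for 30 days; vehicle 1,2-propanediol. Sacrificed day 31; excised tumors weighed, compared to vehicle controls.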

[10] = Antitumor activity against human CAR cells xenografted in BALB/c nude mouse assessed as inhibition of tumor weight at 100 mg/kg, po qd administered for 30 days measured on day 31 relative to control; assay type: functional; set-up: scale not given: the % may be the effect or the level left; procedure, shortened: as §3
[11] = Prodrug conversion in Sprague-Dawley rat whole blood assessed as formation of pterostilbene-4'-O-sulfate by measuring Tmax of metabolite at 100 mg/kg, po using HPbetaCD, PEG300, H2O formulation at 20:10:70 by LC-MS method; assay type: ADME, organism-based; conditions: in vivo
Procedure, shortened: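 Male Sprague-Dawley rats (200–220 g), n = 3, given a single oral 100 mg/kg dose in HPβCD:PEG300:H2O 20:10:70 (10 mg/mL). Tail-vein blood collected into heparin at 0.5–24 h (0.5, 1, 1.5, 2, 3, 4, 5, 6, 8, 24 h).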

Mus musculus [12] = test: Toxicity in BALB/c nude mouse xenografted with human CAR cells assessed as uric acid levels in blood at 50 mg/kg, po qd administered for 30 days measured on day 31 (reference value: 4.65 +/- 0.864 mg/dL); assay type: organism-based; conditions: in vivo, 720 h
Mus musculus [13] = test: Toxicity in BALB/c nude mouse xenografted with human CAR cells assessed as glucose levels in blood at 50 mg/kg, po qd administered for 30 days measured on day 31 (reference value: 180 +/- 10.392 mg/dL); assay type: organism-based; conditions: in vivo, 720 h
Mus musculus [14] = test: Toxicity in BALB/c nude mouse xenografted with human CAR cells assessed as total protein levels in blood at 100 mg/kg, po qd administered for 30 days measured on day 31 (reference value: 5.6 +/- 0.283 g/dL); assay type: organism-based; conditions: in vivo, 720 h
Mus musculus [15] = test: Toxicity in BALB/c nude mouse xenografted with human CAR cells assessed as change in food consumption at 25 to 100 mg/kg, po qd administered for 30 days measured during compound dosing; assay type: organism-based; conditions: in vivo, 720 h; procedure, shortened: as §2
Mus musculus [16] = test: Toxicity in BALB/c nude mouse xenografted with human CAR cells assessed as glucose levels in blood at 25 mg/kg, po qd administered for 30 days measured on day 31 (reference value: 180 +/- 10.392 mg/dL); assay type: organism-based; conditions: in vivo, 720 h
Mus musculus [17] = test: Toxicity in BALB/c nude mouse xenografted with human CAR cells assessed as total protein levels in blood at 25 mg/kg, po qd administered for 30 days measured on day 31 (reference value: 5.6 +/- 0.283 g/dL); assay type: organism-based; conditions: in vivo, 720 h
Mus musculus [18] = test: Toxicity in BALB/c nude mouse xenografted with human CAR cells assessed as blood urea nitrogen levels in blood at 25 mg/kg, po qd administered for 30 days measured on day 31 (reference value: 27.7 +/- 4.116 mg/dL); assay type: organism-based; conditions: in vivo, 720 h
Mus musculus [19] = test: Toxicity in BALB/c nude mouse xenografted with human CAR cells assessed as creatinine levels in blood at 25 mg/kg, po qd administered for 30 days measured on day 31 (reference value: 1 +/- 0.18 mg/dL); assay type: organism-based; conditions: in vivo, 720 h
Mus musculus [20] = test: Toxicity in BALB/c nude mouse xenografted with human CAR cells assessed as albumin levels in blood at 25 mg/kg, po qd administered for 30 days measured on day 31 (reference value: 3.45 +/- 0.138 g/dL); assay type: organism-based; conditions: in vivo, 720 h
Mus musculus [21] = test: Toxicity in BALB/c nude mouse xenografted with human CAR cells assessed as uric acid levels in blood at 25 mg/kg, po qd administered for 30 days measured on day 31 (reference value: 4.65 +/- 0.864 mg/dL); assay type: organism-based; conditions: in vivo, 720 h
[22] = Antitumor activity against human CAR cells xenografted in BALB/c nude mouse assessed as tumor weight at 25 mg/kg, po qd administered for 30 days measured on day 31 relative to control; assay type: functional; procedure, shortened: as §3
Mus musculus [23] = test: Toxicity in BALB/c nude mouse xenografted with human CAR cells assessed as albumin levels in blood at 50 mg/kg, po qd administered for 30 days measured on day 31 (reference value: 3.45 +/- 0.138 g/dL); assay type: organism-based; conditions: in vivo, 720 h
Mus musculus [24] = test: Toxicity in BALB/c nude mouse xenografted with human CAR cells assessed as change in behavior at 25 to 100 mg/kg, po qd administered for 30 days measured during compound dosing; assay type: organism-based; conditions: in vivo, 720 h; procedure, shortened: as §2
Mus musculus [25] = test: Toxicity in BALB/c nude mouse xenografted with human CAR cells assessed as albumin levels in blood at 100 mg/kg, po qd administered for 30 days measured on day 31 (reference value: 3.45 +/- 0.138 g/dL); assay type: organism-based; conditions: in vivo, 720 h
Mus musculus [26] = test: Toxicity in BALB/c nude mouse xenografted with human CAR cells assessed as creatinine levels in blood at 50 mg/kg, po qd administered for 30 days measured on day 31 (reference value: 1 +/- 0.18 mg/dL); assay type: organism-based; conditions: in vivo, 720 h
Mus musculus [27] = test: Toxicity in BALB/c nude mouse xenografted with human CAR cells assessed as blood urea nitrogen levels in blood at 50 mg/kg, po qd administered for 30 days measured on day 31 (reference value: 27.7 +/- 4.116 mg/dL); assay type: organism-based; conditions: in vivo, 720 h

Q: With COc1ccc(/C=C/c2cc(OC(=O)C(C)(CO)CO)cc(OC(=O)C(C)(CO)CO)c2)cc1 as the compound, how does the IC50 [1] read?
A: 73.9 µM

Q: What about the IC50 [2] of the same compound?
A: 70.8 µM

Q: With COc1cc(O)cc(/C=C/c2ccc(OC(=O)C(C)(CO)CO)cc2)c1 as the compound, how does the IC50 [2] read?
A: 64 µM

Q: For CC(CO)(CO)C(=O)Oc1ccc(/C=C/c2cc(OC(=O)C(C)(CO)CO)cc(OC(=O)C(C)(CO)CO)c2)cc1, which IC50 [2] is on record?
A: 124 µM

Q: For CC(CO)(CO)C(=O)Oc1cc(O)cc(/C=C/c2ccc(O)cc2)c1, which IC50 [1] is on record?
A: 54.9 µM

Q: With COc1cc(/C=C/c2ccc(OC(=O)C(C)(CO)CO)cc2)cc(OC(C)=O)c1 as the compound, how does the IC50 [1] read?
A: 52 µM

Q: And the IC50 [2]?
A: 50.3 µM

Q: For COc1cc(/C=C/c2ccc(OC(=O)C(C)(CO)CO)cc2)cc(OC)c1, which Activity (Mus musculus [3]) is on record?
A: 5.05 mg/dL

Q: What about the Activity (Mus musculus [4]) of the same compound?
A: 196.5 mg/dL

Q: And the Activity (Mus musculus [5])?
A: 0.83 mg/dL

Q: What about the Activity (Mus musculus [6]) of the same compound?
A: 5.583 g/dL

Q: What about the IC50 [1] of the same compound?
A: 73.2 µM

Q: What about the Activity (Mus musculus [7]) of the same compound?
A: 29.25 mg/dL

Q: What about the Activity (Mus musculus [8]) of the same compound?
A: Non-Toxic

Q: And the Activity [9]?
A: 47%

Q: What about the Activity [10] of the same compound?
A: 22%

Q: And the Tmax [11]?
A: 2 h

Q: What about the Activity (Mus musculus [12]) of the same compound?
A: 5.45 mg/dL

Q: What about the Activity (Mus musculus [13]) of the same compound?
A: 172.5 mg/dL

Q: And the Activity (Mus musculus [14])?
A: 5.283 g/dL

Q: What about the Activity (Mus musculus [15]) of the same compound?
A: Non-Toxic

Q: What about the Activity (Mus musculus [16]) of the same compound?
A: 181.333 mg/dL

Q: And the IC50 [2]?
A: 32.6 µM

Q: What about the Activity (Mus musculus [17]) of the same compound?
A: 5.383 g/dL

Q: What about the Activity (Mus musculus [18]) of the same compound?
A: 28.2 mg/dL

Q: And the Activity (Mus musculus [19])?
A: 1.133 mg/dL

Q: And the Activity (Mus musculus [20])?
A: 3.666 g/dL

Q: And the Activity (Mus musculus [21])?
A: 4.567 mg/dL

Q: What about the Activity [22] of the same compound?
A: 60%

Q: What about the Activity (Mus musculus [23]) of the same compound?
A: 3.417 g/dL

Q: And the Activity (Mus musculus [24])?
A: Non-Toxic

Q: What about the Activity (Mus musculus [25]) of the same compound?
A: 3.4 g/dL

Q: And the Activity (Mus musculus [26])?
A: 0.91 mg/dL

Q: And the Activity (Mus musculus [27])?
A: 30.95 mg/dL

Q: Which IC50 [1] does the source give for CC(=O)Oc1cc(/C=C/c2ccc(OC(=O)C(C)(CO)CO)cc2)cc(OC(C)=O)c1 here?
A: 103 µM

Q: What about the IC50 [2] of the same compound?
A: 116 µM

Q: For CC(=O)Oc1cc(/C=C/c2ccc(OC(=O)C(C)(CO)CO)cc2)cc(OC(=O)C(C)(CO)CO)c1, which IC50 [1] is on record?
A: 122 µM

Q: And the IC50 [2]?
A: 119 µM

Q: With COc1cc(/C=C/c2ccc(OC(=O)C(C)(CO)CO)cc2)cc(OC(=O)C(C)(CO)CO)c1 as the compound, how does the IC50 [1] read?
A: 56.5 µM

Q: What about the IC50 [2] of the same compound?
A: 59.8 µM

Q: With COc1ccc(/C=C/c2cc(OC)cc(OC(=O)C(C)(CO)CO)c2)cc1 as the compound, how does the IC50 [1] read?
A: 64.2 µM

Q: And the IC50 [2]?
A: 67.3 µM

Q: Which IC50 [1] does the source give for COc1ccc(/C=C/c2cc(O)cc(OC)c2)cc1 here?
A: 100 µM

Q: What about the IC50 [2] of the same compound?
A: 98.3 µM

Q: For Oc1ccc(/C=C/c2cc(O)cc(O)c2)cc1 [RESVERATROL], which IC50 [2] is on record?
A: 88.3 µM
